# ChEMBL document CHEMBL5257020, “Discovery of a 9-mer Cationic Peptide (LTX-315) as a Potential First in Class Oncolytic Peptide” (J Med Chem, 2016)
# Where a SMILES comes first, the peptide text is derived from it. [ ]: non-standard residue; d: D form. ξ: configuration not given here. ξBip = NC(Cc1ccc(-c2ccccc2)cc1)C(=O)O; ξDip = NC(C(=O)O)C(c1ccccc1)c1ccccc1
# Tests used:
# [1] = system: Raji; test: Cytotoxicity against human Raji cells assessed as inhibition of cell proliferation incubated for 4 hrs by MTS assay; assay type: functional, cell-based
# Procedure, shortened: (§1)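 Cells grown in RPMI-1640 with 2 mM L-glutamine and 10% FBS, plated, then held 24 h at 37 °C. Adherent lines washed once in FBS-free medium. Cells exposed 4 h at 37 °C, 5% CO2 in FBS-free medium to 10 concentrations (1/4 steps, 400 μM top). 1% Triton X-100 served as positive control. MTS/PMS added for 2 h, then OD 490 nm read. IC50 from semilog curves; three independent experiments, quadruplicate wells.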
# [2] = Cytotoxicity against human MINO cells assessed as inhibition of cell proliferation incubated for 4 hrs by MTS assay; assay type: functional, cell-based; procedure, shortened: as §1
# [3] = system: KARPAS-299; test: Cytotoxicity against human KARPAS-299 cells assessed as inhibition of cell proliferation incubated for 4 hrs by MTS assay; assay type: functional, cell-based; conditions: KARPAS-299, 4 h; procedure, shortened: as §1
# [4] = system: CCRF-CEM; test: Cytotoxicity against human CCRF-CEM cells assessed as inhibition of cell proliferation incubated for 4 hrs by MTS assay; assay type: functional, cell-based; procedure, shortened: as §1
# [5] = Cytotoxicity against human MRC5 cells assessed as inhibition of cell proliferation incubated for 4 hrs by MTT assay; assay type: toxicity, cell-based
# Procedure, shortened: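 MRC-5 human embryonic lung fibroblasts cultured in MEM with 2 mM L-glutamine and 10% FBS, without antibiotics, at 37 °C in humidified 5% CO2. Cultures were tested for mycoplasma. IC50 from three or more independent measurements, given as mean ± SD.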
# [6] = Cytotoxicity against mouse AT84 cells assessed as inhibition of cell proliferation incubated for 4 hrs by MTT assay; assay type: functional, cell-based; conditions: AT84, 4 h
# [7] = system: HL-60; test: Cytotoxicity against human HL-60 cells assessed as inhibition of cell proliferation incubated for 4 hrs by MTS assay; assay type: functional, cell-based; conditions: HL-60, 4 h; procedure, shortened: as §1
# [8] = system: MCF7; test: Cytotoxicity against human MCF7 cells assessed as inhibition of cell proliferation incubated for 4 hrs by MTS assay; assay type: functional, cell-based; conditions: MCF7, 4 h; procedure, shortened: as §1
# [9] = system: MCF7; test: Cytotoxicity against human MCF7 cells transfected with MDR1 assessed as inhibition of cell proliferation incubated for 4 hrs by MTS assay; assay type: functional, cell-based; conditions: MCF7, 4 h; procedure, shortened: as §1
# [10] = system: IGROV-1; test: Cytotoxicity against human IGROV-1 cells assessed as inhibition of cell proliferation incubated for 4 hrs by MTS assay; assay type: functional, cell-based; conditions: IGROV-1, 4 h; procedure, shortened: as §1
# [11] = system: K562; test: Cytotoxicity against human K562 cells assessed as inhibition of cell proliferation incubated for 4 hrs by MTS assay; assay type: functional, cell-based; conditions: K562, 4 h; procedure, shortened: as §1
# [12] = system: K562; test: Cytotoxicity in imatinib resistant human K562 cells assessed as inhibition of cell proliferation incubated for 4 hrs by MTS assay; assay type: functional, cell-based; conditions: K562, 4 h
# Procedure, shortened: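 Oncodesign panel MTS/PMS assay. Cells in RPMI-1640 + 10% FBS. After 24 h pre-plating, adherent lines washed in FBS-free medium. Cells exposed 4 h at 37 °C in FBS-free medium to 10 concentrations, 1/4 dilutions from 400 μM top. Triton X-100 (1% final) positive control. MTS/PMS added, 2 h, OD 490 nm. IC50 from semilog curves. Three independent experiments, quadruplicate wells.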
# [13] = system: Daudi; test: Cytotoxicity against human Daudi cells assessed as inhibition of cell proliferation incubated for 4 hrs by MTS assay; assay type: functional, cell-based; procedure, shortened: as §1
# [14] = system: U-937; test: Cytotoxicity against human U-937 cells assessed as inhibition of cell proliferation incubated for 4 hrs by MTS assay; assay type: functional, cell-based; conditions: U-937, 4 h; procedure, shortened: as §1
# [15] = system: CEM-VLB; test: Cytotoxicity against human CCRF-CEM/VLB cells assessed as inhibition of cell proliferation incubated for 4 hrs by MTS assay; assay type: functional, cell-based; procedure, shortened: as §1
# [16] = system: RPMI-8226; test: Cytotoxicity against human RPMI-8226 cells assessed as inhibition of cell proliferation incubated for 4 hrs by MTS assay; assay type: functional, cell-based; conditions: RPMI-8226, 4 h; procedure, shortened: as §1
# [17] = system: MDA-MB-231; test: Cytotoxicity against human MDA-MB-231 cells assessed as inhibition of cell proliferation incubated for 4 hrs by MTS assay; assay type: functional, cell-based; conditions: MDA-MB-231, 4 h; procedure, shortened: as §1
# [18] = system: MDA-MB-435S; test: Cytotoxicity against human MDA-MB-435S cells assessed as inhibition of cell proliferation incubated for 4 hrs by MTS assay; assay type: functional, cell-based; procedure, shortened: as §1
# [19] = system: T47D; test: Cytotoxicity against human T47D cells assessed as inhibition of cell proliferation incubated for 4 hrs by MTS assay; assay type: functional, cell-based; procedure, shortened: as §1
# [20] = system: HCT-15; test: Cytotoxicity against human HCT-15 cells assessed as inhibition of cell proliferation incubated for 4 hrs by MTS assay; assay type: functional, cell-based; conditions: HCT-15, 4 h; procedure, shortened: as §1
# [21] = system: HT-29; test: Cytotoxicity against human HT-29 cells assessed as inhibition of cell proliferation incubated for 4 hrs by MTS assay; assay type: functional, cell-based; conditions: HT-29, 4 h; procedure, shortened: as §1
# [22] = Cytotoxicity against human HUVEC-C cells assessed as inhibition of cell proliferation incubated for 4 hrs by MTS assay; assay type: toxicity, cell-based; procedure, shortened: as §1
# [23] = system: 786-0; test: Cytotoxicity against human 786-0 cells assessed as inhibition of cell proliferation incubated for 4 hrs by MTS assay; assay type: functional, cell-based; conditions: 786-0, 4 h; procedure, shortened: as §1
# [24] = system: SK-HEP1; test: Cytotoxicity against human SK-HEP1 cells assessed as inhibition of cell proliferation incubated for 4 hrs by MTS assay; assay type: functional, cell-based; conditions: SK-HEP1, 4 h; procedure, shortened: as §1
# [25] = system: A549; test: Cytotoxicity against human A549 cells assessed as inhibition of cell proliferation incubated for 4 hrs by MTS assay; assay type: functional, cell-based; conditions: A549, 4 h; procedure, shortened: as §1
# [26] = system: Calu-6; test: Cytotoxicity against human Calu-6 cells assessed as inhibition of cell proliferation incubated for 4 hrs by MTS assay; assay type: functional, cell-based; conditions: Calu-6, 4 h; procedure, shortened: as §1
# [27] = Cytotoxicity against human MRC5 cells assessed as inhibition of cell proliferation incubated for 4 hrs by MTS assay; assay type: toxicity, cell-based; procedure, shortened: as §1
# [28] = system: NCI-H460; test: Cytotoxicity against human NCI-H460 cells assessed as inhibition of cell proliferation incubated for 4 hrs by MTS assay; assay type: functional, cell-based; conditions: NCI-H460, 4 h; procedure, shortened: as §1
# [29] = system: OVCAR-3; test: Cytotoxicity against human OVCAR-3 cells assessed as inhibition of cell proliferation incubated for 4 hrs by MTS assay; assay type: functional, cell-based; conditions: OVCAR-3, 4 h; procedure, shortened: as §1
# [30] = system: SK-OV-3; test: Cytotoxicity against human SK-OV-3 cells assessed as inhibition of cell proliferation incubated for 4 hrs by MTS assay; assay type: functional, cell-based; conditions: SK-OV-3, 4 h; procedure, shortened: as §1
# [31] = system: BXPC-3; test: Cytotoxicity against human BXPC-3 cells assessed as inhibition of cell proliferation incubated for 4 hrs by MTS assay; assay type: functional, cell-based; conditions: BXPC-3, 4 h; procedure, shortened: as §1
# [32] = system: DU-145; test: Cytotoxicity against human DU-145 cells assessed as inhibition of cell proliferation incubated for 4 hrs by MTS assay; assay type: functional, cell-based; conditions: DU-145, 4 h; procedure, shortened: as §1
# [33] = system: PC-3; test: Cytotoxicity against human PC-3 cells assessed as inhibition of cell proliferation incubated for 4 hrs by MTS assay; assay type: functional, cell-based; conditions: PC-3, 4 h; procedure, shortened: as §1
# [34] = system: A-431; test: Cytotoxicity against human A-431 cells assessed as inhibition of cell proliferation incubated for 4 hrs by MTS assay; assay type: functional, cell-based; conditions: A-431, 4 h; procedure, shortened: as §1
# [35] = system: Malme-3M; test: Cytotoxicity against human Malme-3M cells assessed as inhibition of cell proliferation incubated for 4 hrs by MTS assay; assay type: functional, cell-based; procedure, shortened: as §1
# [36] = Cytotoxicity against human Hs 445 cells assessed as inhibition of cell proliferation incubated for 4 hrs by MTS assay; assay type: functional, cell-based; conditions: Hs 445, 4 h; procedure, shortened: as §1
# [37] = Cytotoxicity against human U-87 MG cells assessed as inhibition of cell proliferation incubated for 4 hrs by MTS assay; assay type: functional, cell-based, U-87MG ATCC; procedure, shortened: as §1
# [38] = system: COLO 205; test: Cytotoxicity against human COLO 205 cells assessed as inhibition of cell proliferation incubated for 4 hrs by MTS assay; assay type: functional, cell-based; conditions: COLO 205, 4 h; procedure, shortened: as §1
SMILES,IC50 [1],IC50 [2],IC50 [3],IC50 [4],IC50 at 4 h [5],IC50 [6],IC50 [7],IC50 [8],IC50 [9],IC50 [10],IC50 [11],IC50 [12],IC50 [13],IC50 [14],IC50 [15],IC50 [16],IC50 [17],IC50 [18],IC50 [19],IC50 [20],also measured
NCCCC[C@H](NC(=O)[C@H](Cc1c[nH]c2ccccc12)NC(=O)[C@H](Cc1c[nH]c2ccccc12)NC(=O)[C@H](CCCCN)NC(=O)[C@H](CCCCN)NC(=O)[C@H](Cc1c[nH]c2ccccc12)NC(=O)C(Cc1ccc(-c2ccccc2)cc1)NC(=O)[C@H](CCCCN)NC(=O)[C@@H](N)CCCCN)C(N)=O (stereo partly specified) (H-KK[ξBip]WKKWWK-NH2),16.1 µM,8.4 µM,10 µM,7.6 µM,151 µM,17.7 µM,6.1 µM,6.8 µM,8.4 µM,13.4 µM,7.2 µM,7.9 µM,6.6 µM,3.8 µM,5.7 µM,4 µM,10.8 µM,11.4 µM,4.2 µM,13.9 µM,IC50 [21]: 10.5 µM; IC50 at 4 h [22]: 37.9 µM; IC50 [23]: 16.8 µM; IC50 [24]: 12.6 µM; IC50 [25]: 10.3 µM; IC50 [26]: 6.1 µM; IC50 at 4 h [27]: 30.9 µM; IC50 [28]: 11.2 µM; IC50 [29]: 14.3 µM; IC50 [30]: 17.7 µM; IC50 [31]: 8.9 µM; IC50 [32]: 8.8 µM; IC50 [33]: 9.3 µM; IC50 [34]: 7.2 µM; IC50 [35]: 8.9 µM; IC50 [36]: 4.2 µM; IC50 [37]: 18.5 µM; IC50 [38]: 4.9 µM
N=C(N)NCCC[C@H](NC(=O)[C@H](Cc1c[nH]c2ccccc12)NC(=O)[C@H](Cc1c[nH]c2ccccc12)NC(=O)[C@H](CCCNC(=N)N)NC(=O)[C@H](CCCNC(=N)N)NC(=O)C(NC(=O)[C@H](Cc1c[nH]c2ccccc12)NC(=O)[C@H](CCCNC(=N)N)NC(=O)[C@@H](N)CCCNC(=N)N)C(c1ccccc1)c1ccccc1)C(N)=O (stereo partly specified) (H-RRW[ξDip]RRWWR-NH2),11.3 µM,5.2 µM,8.2 µM,5.6 µM,76 µM,11.3 µM,6.7 µM,5.5 µM,6.6 µM,11.1 µM,7 µM,7.7 µM,4.7 µM,2.6 µM,3.6 µM,4.1 µM,7.6 µM,8 µM,3.5 µM,7.5 µM,IC50 [21]: 11.5 µM; IC50 at 4 h [22]: 19.4 µM; IC50 [23]: 7.5 µM; IC50 [24]: 6.3 µM; IC50 [25]: 7.3 µM; IC50 [26]: 5.8 µM; IC50 at 4 h [27]: 14.6 µM; IC50 [28]: 9.3 µM; IC50 [29]: 8.4 µM; IC50 [30]: 7.4 µM; IC50 [31]: 6.2 µM; IC50 [32]: 6.8 µM; IC50 [33]: 9.8 µM; IC50 [34]: 5.5 µM; IC50 [35]: 10.4 µM; IC50 [36]: 2.2 µM; IC50 [37]: 13.1 µM; IC50 [38]: 6.7 µM
